Assay results collected from several papers.
Compare with care: the assays were run in different laboratories.
Target: Cyclin-dependent kinase 11A (CDK11A, Homo sapiens, UniProt Q9UQ88)
Observed: binding
One construct used (Q9UQ88 1-783): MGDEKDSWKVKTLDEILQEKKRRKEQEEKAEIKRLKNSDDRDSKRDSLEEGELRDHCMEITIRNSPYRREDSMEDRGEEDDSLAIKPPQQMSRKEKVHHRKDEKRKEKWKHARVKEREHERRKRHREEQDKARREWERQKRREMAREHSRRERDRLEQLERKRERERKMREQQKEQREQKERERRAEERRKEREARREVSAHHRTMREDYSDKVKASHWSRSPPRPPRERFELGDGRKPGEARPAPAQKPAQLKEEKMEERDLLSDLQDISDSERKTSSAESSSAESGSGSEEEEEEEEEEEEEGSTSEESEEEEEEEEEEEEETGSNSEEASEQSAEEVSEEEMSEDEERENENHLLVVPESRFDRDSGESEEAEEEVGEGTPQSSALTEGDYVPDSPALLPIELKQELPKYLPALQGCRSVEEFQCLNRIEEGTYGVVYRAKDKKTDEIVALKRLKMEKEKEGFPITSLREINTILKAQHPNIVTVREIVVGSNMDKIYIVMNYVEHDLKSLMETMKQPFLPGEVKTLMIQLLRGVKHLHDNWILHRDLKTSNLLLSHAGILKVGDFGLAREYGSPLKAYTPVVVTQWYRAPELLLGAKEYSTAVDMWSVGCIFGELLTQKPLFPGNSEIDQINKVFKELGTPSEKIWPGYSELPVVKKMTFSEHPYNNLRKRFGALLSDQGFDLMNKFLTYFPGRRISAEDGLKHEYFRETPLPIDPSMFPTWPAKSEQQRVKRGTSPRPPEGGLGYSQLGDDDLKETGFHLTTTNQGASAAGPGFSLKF

CSc1cccnc1N1CCN(Cc2nc3ccccc3[nH]2)CC1 — remaining binding (competition with immobilised ligand; 1 µM): 100%
Cc1cnc(Nc2ccc(C(=O)N3CCC(N4CCCC4)CC3)cc2)nc1-c1cc2ccccc2s1 — remaining binding (competition with immobilised ligand; 1 µM): 100%
CCC(=O)N[C@@H]1CC[C@H](C(=O)N(C)c2ccc(-c3nc4ccccc4o3)cc2)C1 — remaining binding (competition with immobilised ligand; 1 µM): 100%
O=C(Nc1c[nH]nc1C(=O)NC1CCNCC1)c1cc(F)cc(F)c1 — remaining binding (competition with immobilised ligand; 1 µM): 100%
CNC(=O)Nc1ccc2c(c1)[C@@]1(CC2)OC(=O)N(CC(=O)N(Cc2ccc(F)cc2)[C@@H](C)C(F)(F)F)C1=O — remaining binding (competition with immobilised ligand; 1 µM): 94%
O=C(c1ccc(Nc2ncc(Cl)c(-c3ccc(Cl)s3)n2)cc1)N1CCC(N2CCCC2)CC1 — remaining binding (competition with immobilised ligand; 1 µM): 39%
Cc1noc([C@H]2C[C@@H](c3ccc(C(F)(F)F)cc3)CN(C(=O)N3CCS(=O)(=O)C3)C2)n1 — remaining binding (competition with immobilised ligand; 1 µM): 100%
COc1cnc(Nc2cccc(S(N)(=O)=O)c2)nc1N1CCN(c2ccccc2)C(=O)C1 — remaining binding (competition with immobilised ligand; 1 µM): 100%
CN(c1nccc(-c2cnn3ncccc23)n1)C1CC1 — remaining binding (1 µM): 100%
CNC(=O)[C@@H]1CC[C@@H](n2c(-c3ccc4cnccc4c3)nc3ccc(C(=O)NCc4cccc(C(N)=O)c4)cc32)C1 — remaining binding (competition with immobilised ligand; 1 µM): 100%
N[C@@H]1CCN(c2nccc(-c3cnn4ncccc34)n2)C1 — remaining binding (1 µM): 98%
C=CC(=O)N1CCC(C(=O)NCC(=O)N2CCN(c3nc(-c4cnc(N)nc4C(F)F)nc(N4CCOCC4)n3)CC2)CC1 — remaining binding (competition with immobilised ligand; 1 µM): 97%
C[C@H]1CCN(c2nccc(-c3cnn4ncccc34)n2)C1 — remaining binding (1 µM): 81%
CNC(=O)c1ccc(Nc2ncc(C(F)(F)F)c(NCc3nccnc3N(C)S(C)(=O)=O)n2)cc1 — remaining binding (competition with immobilised ligand; 0.1 µM): 77%
Cc1cnn2ncc(-c3ccnc(N(C)C)n3)c2c1 — remaining binding (1 µM): 100%
O=C(c1ccc(Nc2nccc(-c3cc4ccccc4s3)n2)cc1)N1CCC(N2CCCC2)CC1 — remaining binding (competition with immobilised ligand; 1 µM): 80%
CN(C)c1nccc(-c2cnc3ncccn23)n1 — remaining binding (1 µM): 100%
NS(=O)(=O)c1cc(NC(=O)C2(c3ccccc3Cl)CC2)ccc1Oc1cccc(Cl)c1 — remaining binding (competition with immobilised ligand; 1 µM): 73%
CCN1CCN(Cc2ccc(C(=O)Nc3ccc(C)c(Oc4ccc5c(c4)CC(=O)N5)c3)cc2C(F)(F)F)CC1 — remaining binding (competition with immobilised ligand; 1 µM): 100%
CC1CCCN1c1nccc(-c2cnn3ncccc23)n1 (centres unmarked) — remaining binding (1 µM): 100%
